Screening data (PubChem)
PKD1 kinase inh: PKD1 (human) kinase inhibition | inhibition, % (test concentration not listed) | hit rate 0.056% among 200,000 | PKD1 kinase fluorescence polarization assay | Q15139 | AID 797; in the data active = inhibition above about 50%
TNAP act hiacc: increases human TNAP activity under high phosphate acceptor concentration | purified TNAP, CDP-star luminescence, 1 M DEA, 30 min; stronger effect = higher value; 0 = EDTA background, 1 = DMSO-only activity | AID 1136 | activation factor at 20 µM | P05186 | 200,000 tested, under 10 active;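 active = activation factor at least 2 at 20 µM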
Target sequence (P05186 whole entry, looked up): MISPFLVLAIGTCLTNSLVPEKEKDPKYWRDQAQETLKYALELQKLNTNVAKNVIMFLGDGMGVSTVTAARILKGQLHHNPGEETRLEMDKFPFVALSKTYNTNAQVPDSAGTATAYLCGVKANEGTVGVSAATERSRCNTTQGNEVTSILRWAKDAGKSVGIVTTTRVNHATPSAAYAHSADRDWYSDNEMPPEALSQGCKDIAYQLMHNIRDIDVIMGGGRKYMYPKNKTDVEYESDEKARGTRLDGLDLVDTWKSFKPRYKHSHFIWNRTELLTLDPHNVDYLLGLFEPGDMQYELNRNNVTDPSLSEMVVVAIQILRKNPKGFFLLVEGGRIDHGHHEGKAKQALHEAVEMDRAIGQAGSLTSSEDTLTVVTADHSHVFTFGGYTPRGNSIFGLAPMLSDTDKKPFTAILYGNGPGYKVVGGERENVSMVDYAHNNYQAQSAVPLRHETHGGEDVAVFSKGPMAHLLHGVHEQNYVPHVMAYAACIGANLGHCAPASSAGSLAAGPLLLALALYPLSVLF
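Test system – human TNAP · Doses – 20 µM single point · Incubation – 30 min, room temperature · Signal – luminescent substrate turnover signal · Read-out basis – activation factor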
TNAP inh hi DEA: inhibitors of human TNAP at high phosphate acceptor concentration. hit rate 0.03% among 200,000. purified TNAP, CDP-star luminescence, 1 M DEA. inhibition, % at 20 µM;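 active = over 50% inhibition of tissue-nonspecific alkaline phosphatase at 20 µM in the single-dose screen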
TNAP inh noacc: TNAP (human) inhibition, acceptor-free conditions. P05186. purified TNAP, CDP-star luminescence, 30 min. inhibition, % at 20 µM. hit rate 0.26% among 200,000;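 active = tissue-nonspecific alkaline phosphatase inhibition above about 50% at 20 µM in the single-dose screen, limit read from the data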
Of the large screens only hits and unclear results are named; the others gave an inactive call. Hits are enriched below; roughly 0.35% of the tested compounds scored in any of these assays.

COc1ccc(-c2nc(SC)n(C(=O)c3ccco3)n2)cc1	TNAP inh noacc 52
Cc1cc(SCC(=O)c2ccc(O)c(O)c2)nc2ccccc12	TNAP inh noacc 72
N#C/C(=C\c1ccc(O)c(O)c1)C(=O)N1CCCC1	TNAP inh noacc 73
O=C(c1ccc(NC(=S)Nc2ccc(F)cc2F)cc1)N1CCOCC1	none
CCOC(=O)CC1=NN(c2ccccc2)C(=O)/C1=C\c1ccc(N(C)C)cc1	none
CCCC(=O)n1nc(-c2ccc(Cl)cc2)nc1SC	TNAP inh noacc 53
CCOC(=O)c1c(NC(C)=O)sc2c1C1CCN2CC1	none (no result: TNAP act hiacc, TNAP inh hi DEA, TNAP inh noacc)
CCC(=O)n1nc(-c2ccc(OC)cc2)nc1SC	TNAP inh noacc 54
O=C(CSCc1ccc(Cl)cc1)NN=C1CCCCCC1	none
CCOc1ccc(C2CC(=O)n3nc(C45CC6CC(CC(C6)C4)C5)nc3S2)cc1OC (stereo unspecified)	TNAP inh noacc 85
CC1CCCCN1C(=O)COC(=O)c1n[nH]c2ccccc12 (stereo unspecified)	TNAP inh noacc 55
CCn1c(SCC(=O)Nc2sc3c(c2C#N)CCCC3)nnc1-c1ccncc1	TNAP inh hi DEA 77, TNAP inh noacc 58
CC[n+]1c(/C=C/c2ccc(N(C)C)cc2)ccc2ccccc21	TNAP inh hi DEA 60, TNAP inh noacc 60
COc1ccc(CCNS(=O)(=O)c2cc(/C=C/C(=O)O)ccc2C)cc1OC	none
Cc1cc(C)cc(Nc2cc(=O)n(C3CCCCC3)c(=O)[nH]2)c1	none
Nc1nc(CSc2n[nH]c(-c3ccccc3)n2)nc(Nc2ccccc2)n1	TNAP inh noacc 90
CC12CCC(C)(c3nc4ccccc4nc31)C2(C)C	none
COc1ccc2c(c1)CCCC21NC(=O)N(CC(N)=O)C1=O (stereo unspecified)	none
CCCCCCCCCOC(=O)C[n+]1csc(CCO)c1C	TNAP inh noacc 61
CN(C)c1ccc(/C=C/c2cc[n+](C)cc2)cc1	none
O=C(O)c1cccc(CSc2ncccn2)c1	none
COc1cccc(C(=O)NCC(=O)N/N=C(C)\C=C\c2ccccc2)c1	none
COc1ccc(CNC(=S)Nc2cc(C)ccc2C)cc1	none
N#C/C(=C\c1ccc(O)c(O)c1)C(=O)NCCCc1ccccc1	TNAP inh noacc 79
CCN(CC)c1ccc(NC(=O)COc2ccccc2C)cc1S(=O)(=O)Nc1ccccc1OC	none
O=C(O)c1cccc(CSc2n[nH]c(-c3ccc(Cl)cc3Cl)n2)c1	TNAP inh noacc 96
CCc1ccc(C(=O)CSc2n[nH]c(-c3ccncc3)n2)cc1	none
O=C(CSc1nc(-c2ccccc2)nn1C(=O)c1ccccc1)Nc1cccc([N+](=O)[O-])c1	TNAP inh noacc 54
O=C(CCN1C(=O)/C(=C\c2cccs2)SC1=S)NC1=NCCS1	none
Clc1ccc(CNc2nc(N3CCOCC3)nc(N3CCOCC3)n2)cc1	none
CC1=NN(c2ccccc2)C(=O)/C1=C/C=C/c1ccc(N(C)C)cc1	TNAP inh hi DEA 54, TNAP inh noacc 50
Cc1cccc(C)c1NC(=S)NCCc1ccc(O)c(O)c1	TNAP inh noacc 60
COc1ccc(N2CCN(C(=O)C3COc4ccccc4O3)CC2)cc1 (stereo unspecified)	none
CC(C)Cn1c(-c2ccccc2F)n[nH]c1=S	TNAP inh noacc 52
Cc1c(CCOC(=O)C23CC4CC(CC(C4)C2)C3)sc[n+]1CC#N	TNAP inh noacc 57
Cc1[nH][nH]c(=O)c1C(c1ccccc1[N+](=O)[O-])C(C#N)C#N (stereo unspecified)	none
O=C(Cn1c(NCCO)nc2ccccc21)c1ccccc1	none
Cc1[nH][nH]c(=O)c1C(c1cc([N+](=O)[O-])ccc1O)c1c(C)[nH][nH]c1=O	TNAP inh hi DEA 77, TNAP inh noacc 79
Cc1cccc(CSc2ccc3nnc(-c4ccccn4)n3n2)c1	none
Cc1ccc(-n2ncc3c2ncn2c(-c4ccncc4)nnc32)cc1	TNAP inh noacc 54 (no result: PKD1 kinase inh)
O=C(CSc1n[nH]c(-c2ccccc2)n1)NC(=O)NCc1ccco1	TNAP inh noacc 63
N/C(COc1ncn(-c2ccccc2)n1)=N\S(=O)(=O)c1ccc(Cl)cc1Cl	TNAP inh noacc 63
O=C(O)c1cn(-c2ccc(F)cc2)c(=O)c2ccccc12	none
COc1cc(-c2cc(=O)c3c(O)c(OC)c(OC)c(O)c3o2)ccc1O	TNAP inh noacc 64
CCN(CC)c1ccc(NC(=O)Cn2c(C(C)NC(=O)c3ccc(C)cc3)nc3ccccc32)cc1 (stereo unspecified)	TNAP act hiacc 2.3
CC(=O)Nc1ccc(/C(C)=N\NC(=O)c2ccc(-c3ccccc3)cc2)cc1	none
CC1Cc2ccccc2N1c1ncnc(N)c1[N+](=O)[O-] (stereo unspecified)	PKD1 kinase inh 68
CCC(=Nc1ccccc1)C1=C(O)CC(C)(C)CC1=O	none
COc1ccc(Nc2nc(N)nc(CSc3n[nH]c(-c4ccccc4)n3)n2)cc1	TNAP inh noacc 81
Cc1ccc(NC(=O)Nc2ccc(F)c(Cl)c2)cc1	none
CN1/C(=C\C=C2/SC(=S)NC2=O)C(C)(C)c2ccccc21	TNAP inh hi DEA 51
Cc1nn(C)c(C)c1N1C(=O)c2cccc3c(Br)ccc(c23)C1=O	none
N#Cc1c(NC(=O)CSc2nnc(-c3ccncc3)n2CC2CCCO2)sc2c1CCCC2 (stereo unspecified)	TNAP inh hi DEA 51
O=C(CSc1n[nH]c(-c2ccccc2)n1)c1ccc(O)c(O)c1	TNAP inh noacc 68
Cc1c(CCO)sc[n+]1CC(=O)OCCC12CC3CC(CC(C3)C1)C2	TNAP inh noacc 62
Cc1ccc(Nc2cc(C)nc(-c3ccccc3O)n2)cc1	none
COc1ccc(CCN(Cc2nc3ccccc3c(=O)[nH]2)C(=O)C2CC2)cc1	none
CCOC(=O)c1n[nH]c2ccccc12	TNAP inh noacc 58
CCC(=O)n1nc(-c2ccc(Cl)cc2)nc1SC	TNAP inh noacc 60
CCCCNC(=O)CCn1c(=O)c2ccccc2n(CC(=O)N2CC(C)CC(C)C2)c1=O (stereo unspecified)	none
NC(=O)COc1ncn(-c2ccccc2)n1	none
Cc1nc2sc(C(c3cccs3)N3CCN(Cc4ccccc4)CC3)c(O)n2n1 (stereo unspecified)	none
CC(C)CN1C(=O)c2ccc(C(=O)NCc3ccc4c(c3)OCO4)cc2C1=O	none
COc1ccc(CNC(=O)C2Cc3ccccc3CN2C(=O)c2ccco2)cc1 (stereo unspecified)	PKD1 kinase inh 105
N#Cc1c(NC(=O)CSc2nnc(-c3ccccc3)o2)sc2c1CCCC2	TNAP inh hi DEA 63
Cc1[nH]c2ccccc2c1C(=O)CSc1nc2ncc(Cl)cc2[nH]1	TNAP inh noacc 58
O=C(Nc1ccccc1C(=O)N1CCCC1)C1COc2ccccc2O1 (stereo unspecified)	PKD1 kinase inh 66
COc1ccc(Nc2nc(N)nc(CSc3nccc(C)n3)n2)cc1	none
CC[n+]1ccc(/C=C/c2ccc(N(C)C)cc2)c2ccccc21	TNAP inh hi DEA 54, TNAP inh noacc 52
Cc1ccc(-c2nc(Nc3ccccc3)n[nH]2)cc1	TNAP inh noacc 50
